hIAP act = increases human intestinal alkaline phosphatase activity. P09923. purified human IAP, CDP-Star luminescence, 30 min; hits give high values; 1 = vehicle-only enzyme, 0 = enzyme-free background. activation factor at 10 µM. hit rate 0.16% among 330,000. AID 2524;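 active = activation factor of the enzyme at least 2-fold when tested at 20 µM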
Target sequence (P09923 whole entry, looked up): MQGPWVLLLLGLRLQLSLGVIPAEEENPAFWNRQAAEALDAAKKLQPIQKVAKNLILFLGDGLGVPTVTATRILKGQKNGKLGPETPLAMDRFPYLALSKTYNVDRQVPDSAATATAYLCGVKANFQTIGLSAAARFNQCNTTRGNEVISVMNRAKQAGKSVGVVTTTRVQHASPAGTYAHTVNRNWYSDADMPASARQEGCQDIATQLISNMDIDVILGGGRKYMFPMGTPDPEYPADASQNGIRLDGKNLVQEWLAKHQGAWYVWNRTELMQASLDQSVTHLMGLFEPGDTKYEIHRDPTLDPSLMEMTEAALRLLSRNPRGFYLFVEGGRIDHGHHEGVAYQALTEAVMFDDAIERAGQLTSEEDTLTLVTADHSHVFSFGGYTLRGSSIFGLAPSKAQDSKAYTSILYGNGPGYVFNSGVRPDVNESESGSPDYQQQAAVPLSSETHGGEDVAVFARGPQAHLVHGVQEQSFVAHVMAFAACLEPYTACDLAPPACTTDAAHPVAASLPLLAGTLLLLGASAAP
mIAP block = blocks mouse intestinal alkaline phosphatase; AID 2806; purified mouse IAP, CDP-Star luminescence, 30 min; inhibition, % at 10 µM; hit rate 0.2% among 330,000;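 active = inhibition of at least 40% at 10 µM in the primary screen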;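 also: plate controls were DMSO with enzyme for no effect and no enzyme wells for full effect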
hIAP block = blocks human intestinal alkaline phosphatase; P09923; purified IAP, CDP-Star luminescence, 30 min; inhibition, % at 10 µM; hit rate 0.12% among 330,000; AID 2544;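 active = inhibition reaching a set limit with compound at 10 µM in the primary screen, cut at about 35% in these data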;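 also: plate controls were DMSO wells with enzyme for no effect and no-enzyme buffer wells for full effect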
bIAP activator = intestinal alkaline phosphatase (bovine) activation; purified bovine IAP, CDP-star luminescence, 30 min; hits give high values; fold of DMSO-control signal, blank-subtracted; activation factor at 20 µM; hit rate 0.17% among 200,000; AID 1016;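 active = activation factor of 2 or more at 20 µM, a signal rise over negative controls twice the positive control's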
mIAP act = mouse IAP activation; muIAP, CDP-Star luminescence, 30 min; hits give high values; 1 = vehicle-only enzyme signal, 0 = enzyme-free wells; activation factor at 10 µM; hit rate 0.24% among 330,000;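 active = activation factor of at least 2 at 20 µM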
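Assay system: mouse IAP enzyme; reagent: chemiluminescent substrate CDP-Star; dosing: test compounds delivered from DMSO solution; schedule: 30 min at room temperature; measured by: luminescence from enzymatic CDP-Star hydrolysis; controls: DMSO-only wells and no-enzyme negative control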
bIAP inhibitor = blocks bovine intestinal alkaline phosphatase activity. purified bovine IAP, CDP-star luminescence, 30 min. 190,000 tested, under 10 active. AID 1019. inhibition, % at 20 µM;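 active = over 50% inhibition of intestinal alkaline phosphatase at 20 µM in the single-dose screen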
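Assay system: bovine IAP enzyme; medium: DEA buffer 100 mM, pH 9.8, with MgCl2 1.0 mM, ZnCl2 0.02 mM; doses: 20 µM single dose; incubation: enzyme reaction for 30 min at room temperature; detection: CDP-star luminescence signal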
Active calls of the source: *; i = inactive; · = not tested or not shown. Only some compounds are listed: those with a hit (about 0.72% of all), similar ones and a draw of the others.

SMILES | hIAP act | mIAP block | hIAP block | bIAP activator | mIAP act | bIAP inhibitor
S=C(NCCc1ccccc1)Nc1ccccc1Cl | 0.96 | 2.4 | 4.0 | 1.1 | 0.976 | -13.6
CN(C(=O)c1ccccc1-c1ccccc1C(=O)O)c1ccccc1 | 0.957 | -10.8 | 4.3 | · | 1.11 | ·
FC(F)(F)c1ccc(NC(=S)NC2CCCCC2)cc1 | 1.05 | -167.4 | -4.9 | 1 | 2.67* | 2.5
C=CCn1c(=O)/c(=C/c2ccc(C)o2)s/c1=C(/C#N)C(=O)c1ccccc1 | 0.808 | 41.6* | 19.2 | 0.8 | 0.584 | 19.1
O=C(Nc1ccc(F)cc1)Nc1cnccn1 | 0.844 | 1.0 | 15.6 | · | 0.99 | ·
Nc1ncc(Br)cc1S(=O)(=O)Nc1cc(C(F)(F)F)cc(C(F)(F)F)c1 | 1.05 | 3.2 | -4.9 | · | 0.968 | ·
S=C(NCc1cccc(Cl)c1)NC1CCCCC1 | 1.29 | -146.8 | -29.0 | 1 | 2.47* | 4.9
COc1cccc(CNC(=O)CCC2CCCN(C(=O)c3cc(C4CC4)[nH]n3)C2)c1 (stereo not given) | 1.32 | -9.5 | -31.9 | 2.2* | 1.09 | -123.4
FC(F)Sc1ccc(NC(=S)NCc2ccccc2)cc1 | 0.996 | -106.2 | 0.4 | 0.9 | 2.06* | 7.6
Cc1cc(C)c2c(n1)nn1c(NCCCn3ccnc3)cc(C)nc21 | · | · | · | 2.3* | · | -127.7
COc1ccccc1NS(=O)(=O)c1cc(NC(=O)Nc2ccc(Cl)cc2Cl)ccc1N1CCCCC1 | 1.11 | -244.3 | -10.9 | 0.9 | 3.44* | 5.1
CCc1ccccc1NC(=O)CSc1nc2n[nH]c(C)c2c(=N)n1-c1ccc(OC)cc1 | · | · | · | 0.9 | · | 7.1
CC(C)(C)c1ccc(NC(=O)Nc2ccc(OCC(=O)N3CCOCC3)cc2)cc1 | 1.05 | -107.8 | -5.1 | 1.3 | 2.08* | -29.3
Cn1c(-c2ccc3c(c2)OCO3)cnc1NCc1ccc(Cl)cc1 | 0.931 | 9.1 | 6.9 | 6.4* | 0.909 | i
FC(F)(F)c1cccc(NC(=S)NCC2COc3ccccc3O2)c1 (stereo not given) | 1.13 | -257.5 | -13.4 | 1.1 | 3.58* | -6.0
Oc1ccccc1/C=N/Nc1cccc2cccnc12 | 0.989 | 18.0 | 1.1 | 2.7* | 0.821 | -173.3
CC(=O)c1cccc(NC(=O)N2C3CCCC2CC(NC(=O)C2CC2)C3)c1 (stereo not given) | 1.06 | 2.1 | -5.6 | · | 0.979 | ·
CC(COc1ccccc1Cc1ccccc1)N1CCCCC1 (stereo not given) | 0.597 | 9.3 | 40.3* | · | 0.907 | ·
Cc1ccc(CC(=O)OC(C)C(=O)NC2CCCCC2C)cc1C (stereo not given) | 1.09 | 8.0 | -8.6 | · | 0.92 | ·
COCCNC(=O)C(c1cccc(OC)c1)N(Cc1cccs1)C(=O)Cn1nnc2ccccc21 (stereo not given) | 0.918 | -2.4 | 8.2 | 0.9 | 1.02 | 8.6
CC(C)(C)OC(=O)CC[C@@H](C(=O)NCCCCCCCCCCC(=O)N1CCN(C(=O)OC(C)(C)C)CC1)n1cc(CCCCCNC(=O)OC(C)(C)C)nn1 | 0.995 | -216.2 | 0.5 | · | 3.16* | ·
COc1cccc(NC(=O)C2CCN(S(=O)(=O)c3ccc4c(c3)OCCO4)CC2)c1 | 0.84 | -49.2 | 16.0 | 2.5* | 1.49 | -152.1
COc1ccc(C2=NOC(Cn3nc(-c4ccccc4)cc3C(=O)NCc3ccc(C)cc3)C2)cc1 (stereo not given) | 1.08 | -231.1 | -8.3 | · | 3.31* | ·
COCCN(C(=O)Cc1cccs1)C(C(=O)NC1CCCC1)c1ccc(OC)c(OC)c1 (stereo not given) | 1.43 | -0.8 | -43.1 | 1 | 1.01 | -0.8
CCn1c(C(O)c2cc(OC)c(OC)c(OC)c2)nc2ccccc21 (stereo not given) | 1.11 | -5.9 | -11.0 | · | 1.06 | ·
COc1ccc(NC(=O)c2ccc(F)c(F)c2)c2ccccc12 | 0.925 | 1.0 | 7.5 | · | 0.99 | ·
CN(C)NC(=S)Nc1cccc(C(F)(F)F)c1 | 0.889 | 6.5 | 11.1 | · | 0.935 | ·
N#C/C(=C(/O)COC(=O)CSc1ccc2ccccc2c1)c1nc2ccccc2[nH]1 | 2.43* | 22.0 | -142.6 | 0.6 | 0.78 | 43.3
COC(=O)c1sc(N2C(=O)C(O)=C(C(=O)c3ccc(C)o3)C2c2cc(OC)ccc2OC)nc1C (stereo not given) | 1.08 | 11.4 | -7.7 | · | 0.886 | ·
